Test results taken from publication PMC9446082 (Pharmacology Research & Perspectives, 2022).

Tests used:
ERK phosphorylation = ERK phosphorylation in wild-type Sf9 cells; assay type: cell-based, Spodoptera frugiperda; conditions: wild-type (non-transfected) Sf9 cells, data not shown
[1] = tested on: GPER‐transduced Sf9 cells; test: EdU incorporation proliferation assay in GPER-transduced Sf9 cells; assay type: cell-based; conditions: Spodoptera frugiperda, read-out: Cell proliferation IC50
GPER [2] = molecular target: T1, GPER (Homo sapiens, UniProt Q99527); test: [3H] 2-ME competition binding in GPER-transduced Sf9 cell particulate fractions
GPER [3] = molecular target: T1, GPER; test: Guanine nucleotide sensitivity of [3H] 2-ME high-affinity binding; conditions: GppNHp 100 μM, 5 mM Mg++, n = 3
Outline: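 Sf9 particulate fraction expressing baculovirus-delivered GPER, incubated with [³H]2-ME (0.5–2 nM) with or without 100 μM GppNHp. Mg⁺⁺ was 5 mM to favour the high-affinity agonist state. Binding was in Tris-HCl pH 7.4 buffer with BSA, 120 min at 15°C. Reactions were stopped with ice-cold buffer, filtered and scintillation counted. Specific binding is total minus binding with 100 nM cold 2-ME added 12 min before radioligand.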

GPER [4] = molecular target: T1, GPER; test: Dissociation rate of [3H] 2-ME binding in GPER-transduced Sf9 cells; conditions: corresponding to Koff
Outline: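 Particulate fraction (1000 × g then 20 000 × g spins) from Sf9 cells 48 h after human GPER baculovirus infection. Incubated with 2 nM [³H]2-ME for 120 min at 15°C, then diluted tenfold with ice-cold binding buffer (50 mM Tris-HCl pH 7.4). Bound radioactivity was sampled from 5 to 120 s by vacuum filtration through cellulose nitrate and scintillation counting. Nonspecific binding was taken with 100 nM unlabelled 2-ME. Mean ± SD, n = 4.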

T1 sequence (Q99527 whole entry, species assumed): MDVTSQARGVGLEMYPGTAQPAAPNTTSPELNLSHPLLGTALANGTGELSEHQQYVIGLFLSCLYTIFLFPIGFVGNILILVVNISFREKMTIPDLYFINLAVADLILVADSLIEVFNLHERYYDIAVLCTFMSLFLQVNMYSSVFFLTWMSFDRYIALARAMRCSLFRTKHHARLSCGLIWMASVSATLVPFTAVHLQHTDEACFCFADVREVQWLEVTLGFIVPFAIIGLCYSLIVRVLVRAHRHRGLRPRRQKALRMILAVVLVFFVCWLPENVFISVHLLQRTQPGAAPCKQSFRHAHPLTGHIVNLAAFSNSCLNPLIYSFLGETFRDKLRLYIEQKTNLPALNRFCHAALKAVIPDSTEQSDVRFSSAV

Ki (GPER [2]) | Molecule | Inhibition of ERK phosphorylation in wild-type Sf9 cells (ERK phosphorylation) | IC50 [1] | other results
– | CC(=O)c1ccc2c(c1)[C@@H]1C=CC[C@@H]1[C@H](c1cc3c(cc1Br)OCO3)N2 (relative stereo) [G1, 1‐[(3aS,4R,9bR‐rel)‐4‐(6‐bromo‐1,3‐benzodioxol‐5‐yl)‐3a,4,5,9b‐tetrahydro‐[^3H]‐cyclopenta[c]quinolin‐8‐yl]‐ethanone] | did not inhibit | – | –
1.5 nM | COc1cc2c(cc1O)CC[C@@H]1[C@@H]2CC[C@]2(C)[C@@H](O)CC[C@@H]12 [2‐ME, 2‐Methoxyestradiol] | did not inhibit | 0.026 nM | –
24 nM | C[C@]12CCC(=O)C=C1CC[C@@H]1[C@@H]2[C@@H](O)C[C@]2(C=O)[C@@H](C(=O)CO)CC[C@@H]12 [Aldosterone] | did not inhibit | 0.104 nM | –
– | C[C@]12CC[C@@H]3c4ccc(O)cc4CC[C@H]3[C@@H]1CC[C@@H]2O [E2, Estradiol] | did not inhibit | – | –
– | Nc1nc2c(ncn2[C@@H]2O[C@H](COP(=O)(O)OP(=O)(O)NP(=O)(O)O)[C@@H](O)[C@H]2O)c(=O)[nH]1 [GppNHp] | – | – | Reduction of high-affinity [3H] 2-ME binding (GPER [3]; [3H] 2-ME 0.5 nM): 46 ± 23%; Reduction of high-affinity [3H] 2-ME binding (GPER [3]; [3H] 2-ME 1 nM): 19 ± 7%; Reduction of high-affinity [3H] 2-ME binding (GPER [3]; [3H] 2-ME 2 nM): 53 ± 24
– | [^3H] 2‐methoxyestradiol | – | – | Dissociation half-life (GPER [4]): 21 s
